Assay results taken from ChEMBL document CHEMBL1144932, “Design, synthesis, and biological properties of new bis(acridine-4-carboxamides) as anticancer agents” (J Med Chem, 2003).

Experiments:
[1] = Apparent equilibrium constant for DNA binding (G-C); format: ADME
Outline: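 Ethidium displacement at pH 7.0 in buffer of 10 mM Na2HPO4, 10 mM NaH2PO4, 1 mM EDTA with 1.26 μM ethidium bromide and 1 μM CT-DNA, [poly(dA-dT)]2 or [poly(dG-dC)]2. Drug stock (~5 mM in DMSO) added serially. Fluorescence read at 20 °C, excitation 546 nm, emission 595 nm. C50 is the mean of three determinations. Kapp = 1.26/C50 × 10^7.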

Homo sapiens = species on record: Homo sapiens; assay: In vitro cytotoxic activity against human colon adenocarcinoma (HT-29).; format: functional
Outline: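 HT29 cells were seeded at 2.5 × 10^4 cells/mL of medium and drug solutions were added. Exposure lasted 144 h. IC50 is the drug concentration inhibiting cell growth by 50%. Assays were run in triplicate.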

Row | SMILES | K app [1] [M⁻¹] | IC50 (Homo sapiens) [µM]
1 | COc1ccc2nc3c(C(=O)NCCN(C)C)ccc(NCCN(C)CCNc4ccc(C(=O)NCCN(C)C)c5nc6ccc(OC)cc6c(O)c45)c3c(O)c2c1 | 8.8e+06 | 3.3
2 | CN(C)CCNc1ccc(C(=O)NCCN(C)CCNC(=O)c2ccc(NCCN(C)C)c3c(O)c4cc(O)ccc4nc23)c2nc3ccc(O)cc3c(O)c12 |  | 8.9
3 | CN(C)CCNc1ccc(C(=O)NCCCN(C)CCCNC(=O)c2ccc(NCCN(C)C)c3cc4ccccc4nc23)c2nc3ccccc3cc12 |  | 0.23
4 | CN(C)CCNc1ccc(C(=O)NCCN(C)CCNC(=O)c2ccc(NCCN(C)C)c3cc4ccccc4nc23)c2nc3ccccc3cc12 |  | 2
5 | CN(C)CCNC(=O)c1ccc(NCCN(C)CCNc2ccc(C(=O)NCCN(C)C)c3nc4ccccc4c(O)c23)c2c(O)c3ccccc3nc12 | 3.8e+07 | 0.41
6 | COc1ccc2nc3c(C(=O)NCCN(C)CCNC(=O)c4ccc(NCCN(C)C)c5c(O)c6cc(OC)ccc6nc45)ccc(NCCN(C)C)c3c(O)c2c1 |  | 0.89
